Results: ChEMBL document CHEMBL4689842, “EUbOPEN Chemogenomics Library wave 1” (2021)

Tests used:
Assay type in all cases: toxicity, cell-based
Fibroblast = experiment: Incucyte cell viability with human fibroblast; details: 10 µM, compound concentration 10 uM; note: filed as whole numbers so only -1 and 0 and 1 occur
U2OS [1] = experiment: Incucyte cell viability with U2OS; details: human, 10 µM, compound concentration 10 uM; note: filed as whole numbers so only -1 and 0 and 1 occur
U2OS [2] = experiment: Multiplex assay against U2OS; details: human
Outline: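 Imaging took place on a CQ1 microscope at 37°C and 5% CO2 once compound had been added to live cells stained at seeding with Hoechst33342, BioTracker Green Microtubule Cytoskeleton Dye, MitoTracker Red and Annexin V Alexa Fluor 680. CellPathfinder machine-learning gating classed cells as Hoechst high-intensity objects or normal cells, classed normal cells as having healthy, pyknosed or fragmented nuclei, and classed pyknosed cells as mitotic or apoptotic. Tubulin, mitochondrial-mass and membrane-permeability phenotypes are per cents of the healthy-nucleus cells.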

HEK-293T = experiment: Incucyte cell viability with HEK293T; details: human, 10 µM, compound concentration 10 uM; note: filed as whole numbers so only -1 and 0 and 1 occur
[3] = 0 h, replicate number 1, timepoint 0 hours
[4] = 6 h, replicate number 1, timepoint 6 hours
[5] = 12 h, replicate number 1, timepoint 12 hours
[6] = 18 h, replicate number 1, timepoint 18 hours
[7] = 24 h, replicate number 1, timepoint 24 hours
[8] = 12 h, 1 µM, compound concentration 1 uM, replicate 1
[9] = 12 h, 1 µM, compound concentration 1 uM, replicate 2
[10] = 12 h, 10 µM, compound concentration 10 uM, replicate 1
[11] = 12 h, 10 µM, compound concentration 10 uM, replicate 2
[12] = 24 h, 1 µM, compound concentration 1 uM, replicate 1
[13] = 24 h, 1 µM, compound concentration 1 uM, replicate 2
[14] = 24 h, 10 µM, compound concentration 10 uM, replicate 1
[15] = 24 h, 10 µM, compound concentration 10 uM, replicate 2

Cc1ccc(NC(=O)Nc2cc(C(F)(F)F)ccc2F)cc1Nc1ccc2c(c1)NC(=O)/C2=C\c1ccc[nH]1
Growth Rate (Fibroblast; [3]): 0 | Growth Rate (Fibroblast; [4]): 0 | Growth Rate (Fibroblast; [5]): 0 | Growth Rate (Fibroblast; [6]): 0 | Growth Rate (Fibroblast; [7]): 0 | Growth Rate (U2OS [1]; [4]): 1 | Growth Rate (U2OS [1]; [5]): 0 | Growth Rate (U2OS [1]; 12 h, replicate number 2, timepoint 12 hours): 1 | Growth Rate (U2OS [1]; [6]): 0 | Growth Rate (U2OS [1]; [7]): 0 | Population Apoptotic (%) (U2OS [2]; [8]): 32% | Population Fragmented Nuclei (%) (U2OS [2]; [8]): 15% | Population Healthy Nuclei (%) (U2OS [2]; [8]): 66% | Population Hoechst High Intensity Objects (%) (U2OS [2]; [8]): 2% | Population Membrane Permeable-Phenotype (%) (U2OS [2]; [8]): 87% | Population Mitochondria Different-Phenotype (%) (U2OS [2]; [8]): 7% | Population Mitotic Cells (%) (U2OS [2]; [8]): 68% | Population Normal (%) (U2OS [2]; [8]): 97% | Population Pyknosed Nuclei (%) (U2OS [2]; [8]): 18% | Population Tubulin-Different-Phenotype (%) (U2OS [2]; [8]): 65% | Total Cell Count (U2OS [2]; [8]): 153 | Population Apoptotic (%) (U2OS [2]; [9]): 33% | Population Fragmented Nuclei (%) (U2OS [2]; [9]): 24% | Population Healthy Nuclei (%) (U2OS [2]; [9]): 57% | Population Hoechst High Intensity Objects (%) (U2OS [2]; [9]): 12% | Population Membrane Permeable-Phenotype (%) (U2OS [2]; [9]): 91% | Population Mitochondria Different-Phenotype (%) (U2OS [2]; [9]): 18% | Population Mitotic Cells (%) (U2OS [2]; [9]): 66% | Population Normal (%) (U2OS [2]; [9]): 87% | Population Pyknosed Nuclei (%) (U2OS [2]; [9]): 17% | Population Tubulin-Different-Phenotype (%) (U2OS [2]; [9]): 59% | Total Cell Count (U2OS [2]; [9]): 88 | Population Apoptotic (%) (U2OS [2]; [10]): 22% | Population Fragmented Nuclei (%) (U2OS [2]; [10]): 2% | Population Healthy Nuclei (%) (U2OS [2]; [10]): 91% | Population Hoechst High Intensity Objects (%) (U2OS [2]; [10]): 2% | Population Membrane Permeable-Phenotype (%) (U2OS [2]; [10]): 11% | Population Mitochondria Different-Phenotype (%) (U2OS [2]; [10]): 22% | Population Mitotic Cells (%) (U2OS [2]; [10]): 77% | Population Normal (%) (U2OS [2]; [10]): 97% | Population Pyknosed Nuclei (%) (U2OS [2]; [10]): 6% | Population Tubulin-Different-Phenotype (%) (U2OS [2]; [10]): 27% | Total Cell Count (U2OS [2]; [10]): 204 | Population Apoptotic (%) (U2OS [2]; [11]): 66% | Population Fragmented Nuclei (%) (U2OS [2]; [11]): 8% | Population Healthy Nuclei (%) (U2OS [2]; [11]): 87% | Population Hoechst High Intensity Objects (%) (U2OS [2]; [11]): 11% | Population Membrane Permeable-Phenotype (%) (U2OS [2]; [11]): 5% | Population Mitochondria Different-Phenotype (%) (U2OS [2]; [11]): 29% | Population Mitotic Cells (%) (U2OS [2]; [11]): 33% | Population Normal (%) (U2OS [2]; [11]): 88% | Population Pyknosed Nuclei (%) (U2OS [2]; [11]): 3% | Population Tubulin-Different-Phenotype (%) (U2OS [2]; [11]): 19% | Total Cell Count (U2OS [2]; [11]): 147 | Population Apoptotic (%) (U2OS [2]; [12]): 75% | Population Fragmented Nuclei (%) (U2OS [2]; [12]): 14% | Population Healthy Nuclei (%) (U2OS [2]; [12]): 52% | Population Membrane Permeable-Phenotype (%) (U2OS [2]; [12]): 85% | Population Mitochondria Different-Phenotype (%) (U2OS [2]; [12]): 11% | Population Mitotic Cells (%) (U2OS [2]; [12]): 25% | Population Pyknosed Nuclei (%) (U2OS [2]; [12]): 32% | Population Tubulin-Different-Phenotype (%) (U2OS [2]; [12]): 36% | Total Cell Count (U2OS [2]; [12]): 205 | Population Apoptotic (%) (U2OS [2]; [13]): 76% | Population Fragmented Nuclei (%) (U2OS [2]; [13]): 31% | Population Healthy Nuclei (%) (U2OS [2]; [13]): 44% | Population Hoechst High Intensity Objects (%) (U2OS [2]; [13]): 4% | Population Membrane Permeable-Phenotype (%) (U2OS [2]; [13]): 94% | Population Mitochondria Different-Phenotype (%) (U2OS [2]; [13]): 12% | Population Mitotic Cells (%) (U2OS [2]; [13]): 23% | Population Normal (%) (U2OS [2]; [13]): 95% | Population Pyknosed Nuclei (%) (U2OS [2]; [13]): 23% | Population Tubulin-Different-Phenotype (%) (U2OS [2]; [13]): 53% | Total Cell Count (U2OS [2]; [13]): 118 | Population Apoptotic (%) (U2OS [2]; [14]): 26% | Population Fragmented Nuclei (%) (U2OS [2]; [14]): 2% | Population Healthy Nuclei (%) (U2OS [2]; [14]): 89% | Population Hoechst High Intensity Objects (%) (U2OS [2]; [14]): 1% | Population Membrane Permeable-Phenotype (%) (U2OS [2]; [14]): 8% | Population Mitochondria Different-Phenotype (%) (U2OS [2]; [14]): 22% | Population Mitotic Cells (%) (U2OS [2]; [14]): 73% | Population Normal (%) (U2OS [2]; [14]): 98% | Population Pyknosed Nuclei (%) (U2OS [2]; [14]): 7% | Population Tubulin-Different-Phenotype (%) (U2OS [2]; [14]): 31% | Total Cell Count (U2OS [2]; [14]): 302 | Population Apoptotic (%) (U2OS [2]; [15]): 16% | Population Fragmented Nuclei (%) (U2OS [2]; [15]): 6% | Population Healthy Nuclei (%) (U2OS [2]; [15]): 87% | Population Hoechst High Intensity Objects (%) (U2OS [2]; [15]): 8% | Population Membrane Permeable-Phenotype (%) (U2OS [2]; [15]): 7% | Population Mitochondria Different-Phenotype (%) (U2OS [2]; [15]): 32% | Population Mitotic Cells (%) (U2OS [2]; [15]): 83% | Population Normal (%) (U2OS [2]; [15]): 91% | Population Pyknosed Nuclei (%) (U2OS [2]; [15]): 5% | Population Tubulin-Different-Phenotype (%) (U2OS [2]; [15]): 18% | Total Cell Count (U2OS [2]; [15]): 205 | Growth Rate (HEK-293T; [3]): 0 | Growth Rate (HEK-293T; [4]): 0 | Growth Rate (HEK-293T; [5]): 0 | Growth Rate (HEK-293T; [6]): 0 | Growth Rate (HEK-293T; [7]): 0
